RORA inh – inhibitors of orphan receptor RORA, primary screen, cell-based, luminescence; inhibition, % at 10 µM; 0.43% of 65,000 active; AID 561, 2006; CHO-K1 Gal4-RORA LBD luciferase reporter;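 active means inhibition above the mean of all tested compounds plus 3 SD, cut at about 52% in these data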;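 further: 0% = RORA-transfected cells with DMSO and 100% = mock-transfected cells lacking RORA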
Target sequence (P35398 whole entry, looked up, the tested form may be a part): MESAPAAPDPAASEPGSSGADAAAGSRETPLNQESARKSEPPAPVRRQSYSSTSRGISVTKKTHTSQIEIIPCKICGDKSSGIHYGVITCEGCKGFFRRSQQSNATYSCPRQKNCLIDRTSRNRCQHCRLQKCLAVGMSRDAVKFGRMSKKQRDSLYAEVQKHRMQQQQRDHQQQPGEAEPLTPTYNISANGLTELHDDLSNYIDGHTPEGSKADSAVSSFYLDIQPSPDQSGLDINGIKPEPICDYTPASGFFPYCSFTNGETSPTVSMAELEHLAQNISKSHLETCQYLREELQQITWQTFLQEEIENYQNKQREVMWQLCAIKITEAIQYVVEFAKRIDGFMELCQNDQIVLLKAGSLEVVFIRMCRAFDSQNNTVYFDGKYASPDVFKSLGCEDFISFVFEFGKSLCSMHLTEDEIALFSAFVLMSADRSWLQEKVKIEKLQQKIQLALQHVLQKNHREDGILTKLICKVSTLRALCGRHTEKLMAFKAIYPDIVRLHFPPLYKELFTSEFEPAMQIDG
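System: transiently transfected CHO-K1 cells, Gal4-DBD/human RORA-LBD fusion plus 5xGal4-luciferase reporter. Doses: one dose of 10 µM final. Timing: 20 h compound treatment, 37 °C. Measured by: luminescence. Evaluation: % inhibition of basal luciferase versus +RORA/-RORA DMSO controls. Benchmarks: mock-transfected cells as 100%, +RORA DMSO cells as 0%. Replicates: single test per compound.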
* marks the source's active call; other numbers are inactive results. The full list was thinned out, with hits kept by preference.

SMILES	RORA inh
O=C(Nc1cccc(F)c1)C1CCN(C(=O)Cc2ccccc2)CC1	15.5
N#Cc1c(NC(=O)CSc2nc(N)cc(=O)[nH]2)sc2c1CCCCCC2	52.2*
O=S1(=O)C=C(Sc2nc3ccccc3s2)c2ccccc21	88.1*
CCOC(=O)c1ccc(NS(=O)(=O)N2CCCCCC2)cc1	-49.4
Cc1cc(C)nc(SCC(=O)Nc2ccc(N3CCOCC3)c(Cl)c2)n1	53.1*
CN(C)/C=N/c1cnc(C(=O)c2ccc(Cl)cc2)n1C	-75.6
c1ccc(N2CCN(c3ccccc3)C2c2cccs2)cc1	-58.3
CCOc1ccc(S(=O)(=O)n2cnc3cc(C)c(C)cc32)cc1	66.3*
NC(=O)CC1NC(=O)c2ccccc21 (stereo not drawn)	-2.2
C=CCSc1nncn1/N=C/c1ccc(OC)cc1	-90.8
COC(=O)Cn1ncn2c(cc3oc(C)cc32)c1=O	-33.6
COc1cc(C2C3C(C)N(C)C(=O)N(C)C3N(C)C(=O)N2C)ccc1O (stereo not drawn)	13.1
Cc1cnc(NC(=O)COc2ccccc2Cl)s1	73.5*
COc1ccc(-c2noc(CCCC(=O)O)n2)cc1	68.3*
COc1ccc(CCn2nnnc2C(C(C)C)N2CCN(c3ncccn3)CC2)cc1OC (stereo not drawn)	-11.1
CCCn1c(C)cc(C(=O)CN2C(=O)c3ccccc3C2=O)c1C	-54.8
COc1ccc(Oc2ccc(S(=O)(=O)N3CCCCC3)cc2S(=O)(=O)N2CCCCC2)cc1	8.9
COc1ccc(Nc2nc(N3CCCC3)c3ccccc3n2)cc1	10.0
COc1ccc(/C=N\n2nnc3ccccc32)cc1	74.4*
COC(=O)c1sc(NC(=O)c2ccoc2C)nc1C	-8.0
COC(=O)c1cccc(NC(=O)Cn2nnc3ccccc32)c1	13.0
CCOC(=O)N1CCN(C(=O)CSc2nnc(Cc3ccccc3)o2)CC1	6.6
Cn1c(-c2ccc3c(c2)OCO3)cnc1NC(=O)CCC(=O)NCCc1ccccc1	23.8
COc1ccccc1C1/C(=C(/O)c2ccc(Cl)cc2)C(=O)C(=O)N1CCN1CCOCC1 (stereo not drawn)	-20.8
COc1cccc2sc(Nc3nc(-c4ccccn4)cs3)nc12	68.7*
SMILES	RORA inh
O=C(C1CC1)N1CCN=C1SCc1ccccc1Cl	-4.7
CCOc1ccccc1C1C(C(=O)Nc2ccc(OC)cc2)=C(C)Nc2nc(CCCO)nn21 (stereo not drawn)	7.9
Cc1cc(Br)c(S(=O)(=O)n2nnc3ccccc32)cc1C	5.9
Cc1ccc2c(c1)c1ncnc(N3CCC4(CC3)OCCO4)c1n2C	-62.1
COc1ccc(CNC(=O)c2cc3c(C)nc4ccccc4c3o2)c(OC)c1	55.4*
CCn1c(NCc2ccccn2)nc2c1c(=O)n(C)c(=O)n2C	-1.8
CCCc1ccc(OCc2ccc(C(=O)N3CCN(c4ccccn4)CC3)o2)c(OC)c1	-49.7
O=C1CN(C(=O)CSc2nnnn2-c2ccc(Cl)cc2)c2ccccc2N1	1.0
CCn1c(C)nc2cc(-c3nc4n(n3)Cc3ccccc3-4)ccc21	95.7*
O=C(Nc1ccc(N2CCOCC2)c(Cl)c1)c1ccc(Br)o1	-55.3
O=C(CSc1nnnn1C1CCCCC1)NCc1ccc2c(c1)OCO2	14.8
O=C(NCc1ccncc1)c1cccc(F)c1	5.6
CCC1CCCCN1CCCNC(=O)COc1cc(=O)n(C)c2ccccc12 (stereo not drawn)	-3.8
CCCC(=O)Nc1ccc(C(=O)N2CCCC2)cc1	6.1
COc1ccc(NC(=O)CC2Oc3ccccc3NC2=O)cc1 (stereo not drawn)	10.5
Cc1ccc(-n2ncc(-c3nnc(SCC(=O)NC4CCCC4)o3)c2N)cc1C	-16.7
CCOC(=O)C1=C(C)Nc2nc(SCC)[nH]c(=O)c2C1c1ccncc1 (stereo not drawn)	-2.6
CC(=O)c1ccc(N2CCN(C(=O)c3ccc(OCc4c(C)noc4C)cc3)CC2)cc1	9.0
Cc1cc(C)n2nc(SCc3cc(=O)n4ccccc4n3)nc2n1	-11.0
O=C(Nc1sc2c(c1C(=O)O)CCCCC2)c1ccco1	-62.5
CC(=O)c1cccc(-n2nnnc2SCC(=O)Nc2ccccc2N2CCCCC2)c1	-14.1
CCCCOc1ccc(S(=O)(=O)N2CCCCCC2)cc1	-11.8
CC(Sc1ccc2ccccc2n1)C(=O)O (stereo not drawn)	0.9
CC(=O)Nc1ccc(-n2c(C)nc(=O)c(-c3ccccc3)c2C)cc1	10.2
CC1(C)CC(=O)C=C(Nc2ccc(S(N)(=O)=O)cc2)C1	8.5
SMILES	RORA inh
Cc1nc2ccc(S(=O)(=O)NCC(=O)N3CCc4ccccc4C3)cc2s1	-16.3
O=S1(=O)C=C(Sc2nnc(-c3ccccc3)o2)c2ccccc21	80.2*
COc1ccccc1-c1cc(C(F)(F)F)nc(S(=O)(=O)CCCC(=O)Nc2cc(C)on2)n1	70.3*
Nc1nc(Cl)nc2c1ncn2[C@H]1C[C@H](O)[C@@H](CO)O1	69.4*
COc1cc2ccccc2cc1C(=O)Nc1cccnc1	-76.7
COC(=O)c1c(C(=O)OC)c2oc3ccccc3n2c1Cl	-8.0
Cc1cc(C)n(CCn2nc(C)cc2C)n1	-12.1
O=C(CSc1nc2sc3c(c2c(=O)[nH]1)CCCC3)NCCO	10.0
NC(=O)CS(=O)(=O)c1nc2ccccc2n1Cc1ccccc1F	21.5
Cc1cc(C)n2nc(SCC(=O)NCc3ccco3)nc2n1	-10.1
O=C(/C=C\Nc1ccc2c(c1)OCO2)c1ccccn1	84.8*
COc1cccc(NC(=O)Cc2nnc(SCC(=O)c3ccccc3)n2C)c1	3.4
COC(=O)c1cccc(-n2nnnc2SCC(=O)Nc2cc(C)on2)c1	21.0
CCn1c(=O)cc(NC2=NCC(C)CN2c2cccc(Cl)c2)n(C)c1=O (stereo not drawn)	0.5
COc1ccc(Cn2c(C3CC3)nc3ccc(NC(=O)c4ccco4)cc3c2=O)cc1	-43.7
Cc1nc(SCC(=O)Nc2ccc(C)c(F)c2)c2oc3ccccc3c2n1	0.4
COc1cc2c(cc1OC)CN(C(=O)COc1ccc(C)c(C)c1)CC2	-23.2
CCOC(=O)NCCc1c(C)nc2c(c(C)nn2C(C)(C)C)c1C	11.5
CSC1=NC(NCCCO)c2c(sc3c2CC(C)(C)OC3)N1 (stereo not drawn)	-13.2
Nc1nc(-c2ccccc2)cc(-c2ccccc2O)n1	-49.2
Cn1c(=O)c2c(SCc3ccccn3)nc(-c3ccccc3)nc2n(C)c1=O	11.8
CCOC(=O)c1cccc(NC(=O)C(NS(=O)(=O)c2ccc3c(c2)CCN3C(C)=O)C(C)C)c1 (stereo not drawn)	20.7
O=S(=O)(NC1CC2CCC1C2)c1ccc(Br)s1 (stereo not drawn)	13.3
O=C1C2C3C=CC([C@@H]2C(=O)N1c1nccs1)C31CC1 (stereo partly drawn)	1.0
CC(=O)c1sc(NC(=O)C2(F)C(F)(F)C(F)(F)C(F)(F)C(F)(F)C2(F)F)nc1C	89.5*
COc1ccc(/C(O)=C2/C(=O)C(=O)N(CCN(C)C)C2c2ccc(F)cc2)cc1Cl (stereo not drawn)	1.0
O=C1Nc2ccc(S(=O)(=O)NCCC3=CCCCC3)c3cccc1c23	-13.0
O=C(Nc1ccc(S(=O)(=O)N2CCCC2)cc1)c1ccc(CN2CCOCC2)cc1	20.5
COc1cccc2c1C(=O)c1c(O)c3c(c(O)c1C2=O)C[C@@](O)(C(C)=O)C[C@@H]3O[C@H]1C[C@H](N)[C@H](O)[C@H](C)O1	77.5*
Cn1ccnc1-c1nc2ccccc2[nH]c1=O	5.9

Compound activity (PubChem)
